From ChEMBL document CHEMBL1148950, “Indole glucoalkaloids from Chimarrhis turbinata and their evaluation as antioxidant agents and acetylcholinesterase inhibitors” (J Nat Prod, 2004)
Active and inactive are the calls of the source. The rule behind the calls is not given here.

Columns and labels:
[1] = tested on: Radical scavenging activity; assay: Antioxidant activity assessed as DPPH radical scavenging activity; assay type: functional
Summary of the method: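 Radical scavenging against DPPH with rutin as the reference standard. The value is the concentration in µM needed to scavenge 50% of DPPH free radicals.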

[2] = target: Acetylcholinesterase (Homo sapiens) (UniProt P22303); assay: Inhibition of acetylcholinesterase at 0.1 uM by TLC screening assay
Summary of the method: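 TLC bioautography on silica gel. Samples in MeOH or MeOH-CH2Cl2 at 0.1 and 1.0 mM were spotted (2 µL), with physostigmine and galanthamine references at 0.1 and 0.01 µM. The plate was sprayed to saturation with 1:1 1 mM DTNB/[…] iodide in buffer, dried 5 min, then sprayed with 3 U/mL AChE. White spots on a yellow background were scored as inhibition.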

Acetylcholinesterase = target: T1, Acetylcholinesterase (Rattus norvegicus, UniProt P37136); assay: Inhibition of rat brain acetylcholinesterase by colorimetric method
T1 sequence (P37136 whole entry): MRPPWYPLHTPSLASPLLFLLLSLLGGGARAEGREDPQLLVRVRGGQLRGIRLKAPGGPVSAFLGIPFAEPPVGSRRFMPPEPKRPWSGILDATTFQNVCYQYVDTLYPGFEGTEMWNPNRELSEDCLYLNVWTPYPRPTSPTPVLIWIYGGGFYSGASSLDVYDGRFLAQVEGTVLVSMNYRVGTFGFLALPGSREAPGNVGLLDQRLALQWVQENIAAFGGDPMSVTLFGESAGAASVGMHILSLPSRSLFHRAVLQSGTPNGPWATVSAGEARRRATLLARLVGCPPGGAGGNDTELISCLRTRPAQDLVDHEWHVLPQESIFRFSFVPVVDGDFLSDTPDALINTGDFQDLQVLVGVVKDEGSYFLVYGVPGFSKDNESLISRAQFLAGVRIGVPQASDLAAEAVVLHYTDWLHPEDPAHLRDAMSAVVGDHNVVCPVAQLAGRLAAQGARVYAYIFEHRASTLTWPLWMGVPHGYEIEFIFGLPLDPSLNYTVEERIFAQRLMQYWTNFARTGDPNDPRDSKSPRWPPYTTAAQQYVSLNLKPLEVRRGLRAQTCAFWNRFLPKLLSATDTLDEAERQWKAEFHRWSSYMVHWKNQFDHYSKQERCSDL

[3] = target: Acetylcholinesterase (Homo sapiens) (UniProt P22303); assay: Inhibition of acetylcholinesterase at 1.0 uM by TLC screening assay

Sequence of Acetylcholinesterase (Homo sapiens) (P22303 whole entry): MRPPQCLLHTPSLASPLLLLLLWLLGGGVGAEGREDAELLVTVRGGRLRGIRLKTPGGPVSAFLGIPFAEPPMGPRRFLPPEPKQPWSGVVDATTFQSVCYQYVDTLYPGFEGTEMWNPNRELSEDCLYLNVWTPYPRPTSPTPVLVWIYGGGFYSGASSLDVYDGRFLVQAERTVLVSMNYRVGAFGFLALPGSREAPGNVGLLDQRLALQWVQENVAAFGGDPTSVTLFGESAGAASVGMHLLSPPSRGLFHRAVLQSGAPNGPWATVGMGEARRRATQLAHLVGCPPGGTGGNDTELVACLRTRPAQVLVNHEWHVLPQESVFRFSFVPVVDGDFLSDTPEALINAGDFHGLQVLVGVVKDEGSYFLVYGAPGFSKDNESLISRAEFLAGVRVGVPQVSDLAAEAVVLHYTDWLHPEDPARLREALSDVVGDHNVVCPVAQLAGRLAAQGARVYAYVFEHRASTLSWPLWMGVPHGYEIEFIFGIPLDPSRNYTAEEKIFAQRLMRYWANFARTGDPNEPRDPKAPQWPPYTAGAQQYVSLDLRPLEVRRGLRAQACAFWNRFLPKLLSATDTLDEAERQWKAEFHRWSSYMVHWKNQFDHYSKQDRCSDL

| Compound | IC50 [1] [µM] | also measured |
| --- | --- | --- |
| C=CC1C(C[C@@H]2NCCc3c2[nH]c2ccccc32)C(C(=O)O)=CO[C@H]1O[C@@H]1O[C@H](CO)[C@@H](O)[C@H](O)[C@H]1O (stereo partly drawn) [STRICTOSIDINIC ACID] | 49.7 |  |
| C=CC1C(C[C@@H]2NC(C(=O)O)Cc3c2[nH]c2ccccc32)C(C(=O)OC)=CO[C@H]1O[C@@H]1O[C@H](CO)[C@@H](O)[C@H](O)[C@H]1O (stereo partly drawn) | 47.1 |  |
| Cc1nc(C(=O)O)cc2c1[nH]c1ccccc12 [HARMAN-3-CARBOXYLIC ACID] | 45.5 |  |
| C[C@@H]1O[C@@H](OC[C@H]2O[C@@H](Oc3c(-c4ccc(O)c(O)c4)oc4cc(O)cc(O)c4c3=O)[C@H](O)[C@@H](O)[C@@H]2O)[C@H](O)[C@H](O)[C@H]1O [RUTIN] | 12.3 |  |
| C=C[C@H]1[C@@H](/C(=C/O)C(=O)OC)C[C@H]2c3[nH]c4ccccc4c3CCN2[C@H]1O[C@H]1O[C@@H](CO)[C@H](O)[C@@H](O)[C@@H]1O [TURBINATINE] | 50.9 | Activity [2]: Active; IC50 (Acetylcholinesterase): 1860 nM |
| C=CC1C(CC2=NCCc3c2[nH]c2ccccc32)C(C(=O)O)=CO[C@H]1O[C@@H]1O[C@H](CO)[C@@H](O)[C@H](O)[C@H]1O (stereo partly drawn) | 52.3 |  |
| C=CC1C(Cc2nc(C(=O)O)cc3c2[nH]c2ccc(O)cc23)C(C(=O)OC)=CO[C@H]1O[C@@H]1O[C@H](CO)[C@@H](O)[C@H](O)[C@H]1O (stereo partly drawn) [CORDIFOLINE] | 18.3 |  |
| C=C[C@H]1[C@H](O[C@H]2O[C@H](CO)[C@@H](O)[C@H](O)[C@H]2O)OC=C(C(=O)OC)[C@H]1Cc1nc(C(=O)O)cc2c1[nH]c1ccccc12 [DESOXYCORDIFOLINE] | 49.9 | Activity [3]: Active |
| C=C[C@H]1[C@H](O[C@@H]2O[C@H](CO)[C@@H](O)[C@H](O)[C@H]2O)OC=C(C(=O)OC)[C@H]1C[C@@H]1NCCc2c1[nH]c1ccccc21 [STRICTOSIDINE] | 56 |  |
| C=CC1C(CC2=NCCc3c2[nH]c2ccccc32)C(C(=O)OC)=CO[C@H]1O[C@@H]1O[C@H](CO)[C@@H](O)[C@H](O)[C@H]1O (stereo partly drawn) | 55.1 |  |
